Compound activity as filed in PubChem.
DENV2 CPE rescue: inhibitors of DENV2 cytopathic effect, primary screen, cell-based, plate reader, single concentration | CPE inhibition, % at 9.99 µM | DENV2-infected cells, cytopathic effect rescue | actives 1.7% (n = 350,000); in the data active = CPE inhibition above about 20%, passing the limit was not always enough; inconclusive = no clear call, values can overlap the other calls; tested in BHK-21 cells;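 note: 0% = median of neutral control wells and 100% = median of positive control wells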
CAL PDZ FP-1: untagged CAL PDZ binding inhibitors, primary screen, biochemical, fluorescence polarization, HTS; purified CAL PDZ, TMR-peptide fluorescence polarization, 1 h; Golgi-associated PDZ and coiled-coil motif-containing protein (Homo sapiens), Q9HD26; inhibition, % at 24.9 µM; actives 0.92% (n = 300,000);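 active = mean inhibition of at least 30% with at least half of replicates also reaching 30%; inconclusive = no clear call, values can overlap the other calls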;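 note: 0% = DMSO neutral control and 100% = excess unlabeled competitor peptide PRC23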
ERAP1 HTS inh: human ERAP1 aminopeptidase inhibitors, primary screen, biochemical, single point, plate reader; Endoplasmic reticulum aminopeptidase 1 (Homo sapiens), Q9NZ08; recombinant ERAP1, Leu-AMC fluorescence, 60 min; inhibition, % at 10.7 µM; actives 0.15% (n = 340,000); AID 652197, 2013;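 active = mean replicate inhibition of at least 30%, or all replicates individually reaching that 30% level; inactive = mean below 30% and not every replicate reaching it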;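 note: 0% = neutral control wells and 100% = L-leucinethiol positive control wells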
Target sequence (Q9NZ08 whole entry, looked up): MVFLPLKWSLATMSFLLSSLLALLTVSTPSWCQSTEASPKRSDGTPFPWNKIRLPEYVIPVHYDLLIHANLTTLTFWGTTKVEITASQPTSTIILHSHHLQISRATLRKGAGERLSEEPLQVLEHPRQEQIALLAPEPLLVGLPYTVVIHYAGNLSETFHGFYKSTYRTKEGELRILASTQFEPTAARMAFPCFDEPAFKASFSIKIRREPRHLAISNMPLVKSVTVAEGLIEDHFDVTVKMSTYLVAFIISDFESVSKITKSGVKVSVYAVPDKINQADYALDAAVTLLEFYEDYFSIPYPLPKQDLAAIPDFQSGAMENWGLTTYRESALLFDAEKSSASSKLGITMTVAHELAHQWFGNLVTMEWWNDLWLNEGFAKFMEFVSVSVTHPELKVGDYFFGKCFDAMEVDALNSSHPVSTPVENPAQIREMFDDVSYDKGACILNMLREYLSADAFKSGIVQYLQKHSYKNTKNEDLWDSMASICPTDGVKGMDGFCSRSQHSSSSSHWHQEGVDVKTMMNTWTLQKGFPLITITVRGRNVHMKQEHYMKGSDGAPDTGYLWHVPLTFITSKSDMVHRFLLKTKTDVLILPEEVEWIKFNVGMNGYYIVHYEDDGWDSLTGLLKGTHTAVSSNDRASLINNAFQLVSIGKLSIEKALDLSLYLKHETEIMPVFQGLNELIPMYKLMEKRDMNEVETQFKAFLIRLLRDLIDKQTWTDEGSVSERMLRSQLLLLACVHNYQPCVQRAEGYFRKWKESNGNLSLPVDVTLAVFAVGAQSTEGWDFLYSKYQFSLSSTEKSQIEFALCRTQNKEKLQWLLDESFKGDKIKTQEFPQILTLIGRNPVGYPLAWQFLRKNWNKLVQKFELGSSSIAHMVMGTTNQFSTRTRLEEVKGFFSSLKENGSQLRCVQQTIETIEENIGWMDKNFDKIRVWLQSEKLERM
SIRT5 inh: SIRT5 desuccinylase inhibitors, primary screen, biochemical, fluorescence imaging, single point, set 5; NAD-dependent protein deacylase sirtuin-5, mitochondrial (Homo sapiens), Q9NXA8; Purified SirT5, succinyl-peptide AMC, trypsin-coupled fluorescence; inhibition, % at 15 µM; actives 1.1% (n = 330,000); in the data active = inhibition above about 15%; inconclusive = no clear call, values can overlap the other calls
CAL PDZ FP-2: CAL PDZ peptide-binding inhibitors, primary screen, biochemical, fluorescence polarization, Cer-tagged CAL PDZ, HTS; actives 0.02% (n = 330,000); inhibition, % at 20 µM; Golgi-associated PDZ and coiled-coil motif-containing protein (Homo sapiens), Q9HD26; purified CAL PDZ, TMR-peptide fluorescence polarization, 1 h; AID 504414, 2011;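 active = highest replicate inhibition of at least 40%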;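 note: plate controls were DMSO neutral control wells for no effect and unlabeled competitor peptide control wells for full effect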
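Material – purified CerCALP PDZ construct · Detection – FP readout, S and P plane fluorescence · Measure – percent inhibition from loss of millipolarization · Controls – unlabelled peptide for full inhibition, DMSO wells as neutral · Probe or stimulus – TMR-labelled reporter peptide T*-PRC34 bound in PDZ groove · Times – 1 h at RT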
S100A4 MyoIIA: inhibitors of S100A4-myosin IIA peptide binding, primary screen, biochemical, fluorescence polarization, TAMRA-MyoIIA peptide; actives 0.14% (n = 360,000); inhibition, % at 10.7 µM; AID 652163, 2013;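 active = mean inhibition of at least 70% across replicates, with every replicate also reaching that level; inconclusive = mean inhibition reaches 70% but some replicates fall short; inactive = mean inhibition below 70%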
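Assay system: human S100A4 monomer with TAMRA-labelled myosin IIA peptide / Buffer or medium: Calcium-containing HEPES buffer, pH 7.2 / Reagent: TAMRA-labelled myosin IIA heavy-chain peptide probe, 5 nM / Compound: one dose per compound / Timing: polarization read 5 min after assay mix addition, stable 5–60 min / Benchmarks: neutral control DMSO, positive control TFP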
* hit, by the source's call; ? = inconclusive; . = not tested or not shown; ! = not confirmed by another sample. Most compounds without a hit are left out; they make up all but 2.9% or so of the library.

SMILES	DENV2 CPE rescue	CAL PDZ FP-1	ERAP1 HTS inh	SIRT5 inh	CAL PDZ FP-2	S100A4 MyoIIA
CCCC(=O)n1nc(-c2ccc(C)cc2)nc1NCc1ccco1	-4	81*	1	-1	2	-5
CCS(=O)(=O)N1CC2(C1)CN(S(=O)(=O)c1cn(C)cn1)[C@@H](CO)c1[nH]c3cc(OC)ccc3c12	-12	.	-4	30*	.	-6
C[C@@H]1CN([C@H](C)CO)C(=O)Cc2cc(NC(=O)Nc3ccc(C(F)(F)F)cc3)ccc2O[C@H]1CN(C)Cc1ccc2c(c1)OCO2	?	.	2	8	.	101*
O=[N+]([O-])c1ccc2nc(C(O)C(O)c3nc4ccc([N+](=O)[O-])cc4[nH]3)[nH]c2c1 (stereo unspecified)	8	2	0	100*	-12	0
COc1ccc(CCNC(=O)c2cccc3ccccc23)cc1OC	-3	-2	-1	-3	-1	-4
CCN1CCN(CCNC(=O)c2cc(Cl)c(NC(=O)C3=C(C)OCCS3)cc2OC)CC1	-2	3	-1	1	-3	126*
C/C=C/c1cnc2c(c1)C(=O)N([C@@H](C)CO)C[C@H](C)[C@@H](CN(C)Cc1cncnc1)O2	-9	.	1	-1	.	1
COc1ccc(CCNc2nc(-c3ccccn3)cs2)cc1OC	-7	49*	0	3	-2	-4
COc1ccc(NC(=O)Nc2ccc3c(c2)CC(=O)N([C@H](C)CO)C[C@H](C)[C@@H](CN(C)C(=O)NC2CCCCC2)O3)cc1	-1	.	0	-3	.	11
Cn1c(N)c(C(=O)COC(=O)c2ncc(Cl)c(Cl)c2Cl)c(=O)n(C)c1=O	7	55*	-1	-5	-1	-3
COc1ccc(-n2nc(C(=O)NCC(=O)N(C)Cc3ccccc3)c3ccccc3c2=O)cc1	-3	38*	-9	-1	-2	0
C[C@@H]1CCCCO[C@@H](CN(C)CC2CCCCC2)[C@H](C)CN([C@H](C)CO)C(=O)c2cc(NC(=O)CCCCCC(=O)Nc3ccccc3N)ccc2O1	-1	.	2	20*	.	-1
CN(CC1COc2ccccc2O1)C(=O)c1cc(COc2c(F)cccc2F)on1 (stereo unspecified)	10	57*	-3	-5	-1	0
CCCNC(=O)Nc1ccc2c(c1)OC[C@@H](C)N(C(=O)C1CCOCC1)C[C@H](C)[C@H](OC)CN(C)C2=O	7	.	-1	12	.	-3
C[C@@H]1CN([C@@H](C)CO)C(=O)c2cc(NC(=O)Cc3ccccc3)ccc2O[C@@H](C)CCCCO[C@@H]1CN(C)Cc1ccc(C(=O)O)cc1	-11	.	-1	13	.	1
Cc1c(NC(=O)Cc2cccs2)cccc1[N+](=O)[O-]	.	-3	6	-7	0	3
Cc1noc(C)c1NC(=O)Nc1ccc2c(c1)C(=O)N([C@H](C)CO)C[C@H](C)[C@@H](CN(C)Cc1ccc(C(=O)O)cc1)OCCCC[C@@H](C)O2	-5	.	.	.	.	.
COc1ccc(C#Cc2ccc3c(c2)O[C@@H](CN(C)C(=O)Nc2cccc(OC)c2)[C@H](C)CN([C@@H](C)CO)S3(=O)=O)cc1	-2	.	1	16*!	.	-3
CN(C)CC#Cc1ccc([C@@H]2[C@H](CO)N3CCCCN(C(=O)CN(C)C)C[C@@H]23)cc1	-4	.	0	0	.	2
CC(C)NC(=O)N1Cc2cc(C(=O)NCC(F)(F)F)nc(-c3cccc(-c4cc5ccccc5o4)c3)c2[C@H]1CCO	-4	.	0	8	.	-6
C[C@H]1CN([C@@H](C)CO)C(=O)c2c(c3ccccc3n2C)-c2ccccc2CO[C@@H]1CN(C)C(=O)Nc1ccccc1	-5	.	-2	4	.	1
Cc1noc(C)c1NC(=O)N(C)C[C@@H]1Oc2ccc(NC(=O)Nc3ccc4c(c3)OCO4)cc2C(=O)N([C@H](C)CO)C[C@@H]1C	9	.	1	-1	.	8
Cc1ccc(S(=O)(=O)Nc2ccc3c(c2)C(=O)N([C@H](C)CO)C[C@H](C)[C@@H](CN(C)CC2CCCCC2)OCCCC[C@H](C)O3)cc1	16	.	1	3	.	1
CCOc1ccc(-n2c(C)c(C(C)=O)c3cc(O)ccc32)cc1	2	1	-4	-6	0	-7
Cc1ccccc1NS(=O)(=O)c1ccc(S(=O)(=O)N2CCCC2)cc1	22*	.	2	2	.	-4
SMILES	DENV2 CPE rescue	CAL PDZ FP-1	ERAP1 HTS inh	SIRT5 inh	CAL PDZ FP-2	S100A4 MyoIIA
C/C=C/c1ccccc1[C@H]1[C@@H](CO)N(C(=O)NC2CCCC2)[C@H]1C#N	2	.	-1	2	.	5
O=C(C[C@@H]1CC[C@@H]2[C@H](COC[C@@H](O)CN2C(=O)c2ccccn2)O1)N1CCN(c2ccccc2)CC1	-16	.	-3	1	.	-1
C[C@@H]1CCCCO[C@@H](CN(C)S(=O)(=O)c2ccccc2)[C@H](C)CN([C@H](C)CO)C(=O)c2cc(NS(=O)(=O)c3ccc(Cl)cc3)ccc2O1	-5	.	5	14	.	-16
N#C[C@@H]1[C@@H](c2ccc(C3=CCCCC3)cc2)[C@@H](CO)N1C(=O)NC1CCCCC1	9	.	-2	6	.	2
CO[C@@H]1CN(C)C(=O)c2ccc(NC(=O)Nc3ccccc3)cc2OC[C@@H](C)N(C(C)=O)C[C@H]1C	26*	.	-1	22*	.	3
Cc1ccc(S(=O)(=O)Nc2ccc3c(c2)C(=O)N([C@H](C)CO)C[C@H](C)[C@@H](CN(C)Cc2ccc(C(=O)Nc4ccccc4N)cc2)O3)cc1	20*	.	-1	.	.	-2
CC(=O)N(C)C[C@@H]1Oc2cc(Br)ccc2S(=O)(=O)N([C@H](C)CO)C[C@@H]1C	36*!	.	0	-2	.	1
C[C@H](CO)N1C[C@H](C)[C@@H](CN(C)CC2CC2)Oc2ccc(N(C)C)cc2CC1=O	20	.	5	0	.	10
CO[C@H]1CN(C)C(=O)c2ccc(NC(C)=O)cc2OC[C@H](C)N(Cc2ccccn2)C[C@H]1C	11	.	-1	1	.	3
